In ChEMBL document CHEMBL4354866, “TREK Channel Family Activator with a Well-Defined Structure-Activation Relationship for Pain and Neurogenic Inflammation” (J Med Chem, 2020) one finds Activity, EC50 and Drug uptake data, which are given here for 1 compound.

Activity calls are given as the source filed them. The rule behind the calls is not given here.

Series [1] has as its target T1, Potassium channel subfamily K member 2 (Homo sapiens) (UniProt O95069).
T1 sequence (whole entry): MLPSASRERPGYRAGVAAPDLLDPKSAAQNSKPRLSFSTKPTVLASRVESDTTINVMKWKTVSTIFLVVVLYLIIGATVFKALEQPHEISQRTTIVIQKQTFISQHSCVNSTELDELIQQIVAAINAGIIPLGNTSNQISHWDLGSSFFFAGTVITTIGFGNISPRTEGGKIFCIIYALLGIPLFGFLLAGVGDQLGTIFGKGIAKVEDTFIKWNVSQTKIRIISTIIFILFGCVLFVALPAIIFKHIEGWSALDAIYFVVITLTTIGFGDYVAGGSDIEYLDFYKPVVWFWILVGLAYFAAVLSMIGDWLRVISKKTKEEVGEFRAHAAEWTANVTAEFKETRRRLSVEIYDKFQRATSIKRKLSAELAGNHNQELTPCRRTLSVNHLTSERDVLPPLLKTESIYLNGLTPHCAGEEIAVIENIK
The series can be described thus: (§1) Activation of recombinant human TREK1 expressed in HEK293T cells assessed as increase in K+ current amplitude by whole cell voltage clamp electrophysiological analysis. Format: cell-based. In a few lines:
(§2)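 Transiently transfected HEK-293T cells, whole-cell voltage clamp. Held at -60 mV, 500-ms ramp -120 to +60 mV. Pipette (mM) 140 KCl, 5 EGTA, 10 HEPES, pH 7.4; external 145 NaCl, 4 KCl, pH 7.3. Compound diluted from 10 mM DMSO stock and applied extracellularly. Current increase over control fitted to concentration–response curves for EC50.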

Series [2] concerns the target T2, Potassium channel subfamily K member 2 (Homo sapiens, UniProt O95069).
T2 sequence (O95069 whole entry): T1 sequence (whole entry)
The description is as §1. Format: cell-based. In a few lines: as §2

Series [3] deals with T1, Potassium channel subfamily K member 2 (Homo sapiens). Kind of series: Activation of recombinant human TREK1 expressed in HEK293T cells assessed as change in probability of open channel by inside-out patch electrophysiological analysis. Format: cell-based. In a few lines: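 Inside-out patches from HEK-293T cells expressing human TREK-1 (pEGFP-N1), 10 μM compound. Conductance taken as first open-state amplitude over voltage at -60 or +60 mV.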

The target of series [4] is Potassium channel subfamily K member 3 (Homo sapiens) (UniProt O14649). The series can be described thus: Activation of recombinant human TASK1 expressed in HEK293T cells assessed as increase in K+ current amplitude at 10 uM by whole cell voltage clamp electrophysiological analysis. Format: cell-based. In a few lines: (§3)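 HEK-293T cells transiently transfected with the human K2P channel. Whole-cell clamp at -60 mV, 500-ms ramp -120 to +60 mV. Pipette 140 KCl (pH 7.4), external 145 NaCl/4 KCl (pH 7.3). Compound 10 μM, diluted from 10 mM DMSO stock into external solution.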
Potassium channel subfamily K member 3 (Homo sapiens), sequence (O14649 whole entry, looked up): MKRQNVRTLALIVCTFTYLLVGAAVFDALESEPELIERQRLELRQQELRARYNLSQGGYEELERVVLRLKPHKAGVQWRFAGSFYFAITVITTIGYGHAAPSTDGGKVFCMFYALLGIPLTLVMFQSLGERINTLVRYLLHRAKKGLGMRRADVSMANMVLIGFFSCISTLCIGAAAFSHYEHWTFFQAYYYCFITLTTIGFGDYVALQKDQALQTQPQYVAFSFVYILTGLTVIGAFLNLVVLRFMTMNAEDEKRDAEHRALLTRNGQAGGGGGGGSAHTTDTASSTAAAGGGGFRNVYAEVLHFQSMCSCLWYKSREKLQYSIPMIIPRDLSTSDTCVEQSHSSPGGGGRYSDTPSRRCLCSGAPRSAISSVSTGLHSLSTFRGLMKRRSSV

Series [5] deals with T3, Potassium channel subfamily K member 18 (Homo sapiens) (UniProt Q7Z418).
T3 sequence (whole entry): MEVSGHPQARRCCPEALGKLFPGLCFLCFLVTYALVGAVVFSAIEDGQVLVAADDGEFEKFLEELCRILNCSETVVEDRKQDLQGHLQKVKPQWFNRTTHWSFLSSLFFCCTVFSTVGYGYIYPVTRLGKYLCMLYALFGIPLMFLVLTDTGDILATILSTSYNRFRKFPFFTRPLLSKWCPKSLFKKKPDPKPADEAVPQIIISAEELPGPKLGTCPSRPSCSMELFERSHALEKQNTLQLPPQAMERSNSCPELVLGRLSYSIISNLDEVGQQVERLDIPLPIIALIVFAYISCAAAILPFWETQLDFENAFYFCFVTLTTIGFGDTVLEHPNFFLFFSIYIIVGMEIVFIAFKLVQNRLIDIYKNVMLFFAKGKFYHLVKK
The series can be described thus: Activation of recombinant human TRESK expressed in HEK293T cells assessed as increase in K+ current amplitude at 10 uM by whole cell voltage clamp electrophysiological analysis. Format: cell-based. In a few lines: as §3

Series [6] deals with T4, Potassium channel subfamily K member 13 (Homo sapiens) (UniProt Q9HB14).
T4 sequence (whole entry): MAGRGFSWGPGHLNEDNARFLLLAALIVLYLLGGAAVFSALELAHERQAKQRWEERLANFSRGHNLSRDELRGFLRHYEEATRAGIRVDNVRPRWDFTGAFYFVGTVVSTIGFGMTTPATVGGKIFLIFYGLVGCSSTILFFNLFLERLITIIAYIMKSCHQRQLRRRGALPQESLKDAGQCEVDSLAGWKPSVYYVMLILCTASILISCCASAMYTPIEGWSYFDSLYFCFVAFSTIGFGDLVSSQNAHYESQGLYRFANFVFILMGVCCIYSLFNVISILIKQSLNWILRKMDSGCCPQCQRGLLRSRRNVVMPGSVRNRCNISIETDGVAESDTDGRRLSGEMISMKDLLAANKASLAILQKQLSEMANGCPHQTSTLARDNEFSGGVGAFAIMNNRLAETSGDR
Kind of series: Activation of recombinant human THIK1 expressed in HEK293T cells assessed as increase in K+ current amplitude at 10 uM by whole cell voltage clamp electrophysiological analysis. Format: cell-based. In a few lines:
as §3

Series [7] has as its target Potassium channel subfamily K member 2 (Homo sapiens, UniProt O95069, T156A). The series can be described thus: Activation of recombinant human TREK1 T156A mutant expressed in HEK293T cells assessed as increase in K+ current amplitude by whole cell voltage clamp electrophysiological analysis. Format: cell-based. In a few lines: as §2
In series [8] the target is T5, Potassium channel subfamily K member 2 (Rattus norvegicus) (UniProt Q920B6).
T5 sequence (whole entry): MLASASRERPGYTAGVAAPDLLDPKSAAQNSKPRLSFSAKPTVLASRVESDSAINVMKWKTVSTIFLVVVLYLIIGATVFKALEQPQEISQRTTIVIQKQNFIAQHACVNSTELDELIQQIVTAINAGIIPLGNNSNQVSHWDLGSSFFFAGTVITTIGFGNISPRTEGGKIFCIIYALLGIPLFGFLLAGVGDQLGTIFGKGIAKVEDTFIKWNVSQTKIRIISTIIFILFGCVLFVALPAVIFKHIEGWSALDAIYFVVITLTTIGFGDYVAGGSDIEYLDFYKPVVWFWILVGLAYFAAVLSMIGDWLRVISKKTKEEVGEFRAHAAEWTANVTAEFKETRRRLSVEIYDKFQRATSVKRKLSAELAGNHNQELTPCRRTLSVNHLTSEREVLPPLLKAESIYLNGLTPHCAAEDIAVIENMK
The series can be described thus: Activation of TREK in depolarized Sprague-Dawley rat DRG neurons assessed as increase in K+ current amplitude at 10 uM by whole cell voltage clamp electrophysiological analysis relative to control.

A short description of series [9]: Drug uptake in BALB/c mouse plasma at 5 mg/kg, ip administered as single dose by LC-MS/MS analysis. Format: ADME, organism-based. Particulars: in vivo. In a few lines: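 BALB/c mice (n = 6) given a single 5 mg/kg i.p. dose as a 0.5 mg/ml solution in 5% DMSO/5% Tween 80/90% saline. Plasma sampled at 0.083–8 h. Concentrations measured by LC-MS/MS against spiked standard curves; AUC, Tmax, Cmax and T1/2 calculated by non-compartmental analysis of mean concentrations.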

Potassium channel subfamily K member 2 (Homo sapiens, UniProt O95069, T156A), sequence (O95069 whole entry T156A): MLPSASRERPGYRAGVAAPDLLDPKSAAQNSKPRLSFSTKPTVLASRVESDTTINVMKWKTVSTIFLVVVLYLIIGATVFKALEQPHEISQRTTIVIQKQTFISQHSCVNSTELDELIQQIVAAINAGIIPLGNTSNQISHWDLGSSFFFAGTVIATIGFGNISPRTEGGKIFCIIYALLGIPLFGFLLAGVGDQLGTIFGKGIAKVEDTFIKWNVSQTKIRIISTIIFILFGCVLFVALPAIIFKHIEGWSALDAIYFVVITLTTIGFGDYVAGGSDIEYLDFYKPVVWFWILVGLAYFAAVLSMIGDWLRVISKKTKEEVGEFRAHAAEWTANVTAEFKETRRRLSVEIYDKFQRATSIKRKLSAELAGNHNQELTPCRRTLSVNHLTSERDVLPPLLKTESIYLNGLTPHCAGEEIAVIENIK

Take `Cc1ccc2nc(-c3ccc(NC(=O)[C@@H]4CC[C@H](C(=O)O)C4)cc3)sc2c1`: the figures for the Activity entry in series [1] and in series [8] were “Dose-dependent effect” and 24%, respectively. Moreover, the figures for the EC50 in [2] and in series [7] were 12.8 µM and 7.57 µM, respectively. In series [3], the result was inactive. Besides, the result in [4], in series [5] and in series [6] was Active. The Drug uptake result in series [9] was “Active”.
